Results taken from PubChem BioAssay AID504767 (Southern Research Specialized Biocontainment Screening …, 2011).

Assay: K1 capsule specificity via T7 phage lysis, dose response, selectivity assay for bacterial capsule biogenesis inhibitors, EV36 strain, set 4 (AID 504767)
Settings: E. coli EV36 T7 phage lysis; series mostly up to 100 µM; bacterial growth OD600 3 h p.i., % of EV36+DMSO+T7 control (lower = more lysis): at the top concentration;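 active means target-selective compounds that prevent over 30% of T7 phage killing of the bacteria in the dose series; inactive means the rest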
Summary of the method: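 Material: Escherichia coli EV36, a K1:K-12 hybrid strain / Also added: T7 bacteriophage / Measured by: OD600 absorbance / Buffer or medium: LB broth, overnight culture diluted 1:100 / Repeats: four replicate wells per concentration / Schedule: 1.5 h compound at 37 °C, read 3 h post-infection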

Bacterial growth OD600 3 h p.i., % of EV36+DMSO+T7 control (lower = more lysis), inactive:
O=C(Nc1nc2c(F)cc(F)cc2s1)c1ccncc1 93%, O=C(Nc1nc2ccc(F)cc2s1)c1ccccn1 105%, Cc1cc(C)c2nc(NC(=O)c3ccccn3)sc2c1 37%, O=C(Nc1nc2c(F)cc(F)cc2s1)c1cccnc1 100%, O=C(Nc1nc2c(Cl)cc(Cl)cc2s1)c1ccccn1 101%, O=C(Nc1nc2ccccc2s1)c1ccncc1 118%, O=C(Nc1nc2ccccc2s1)c1cccnc1 93%, O=C(Nc1nc2c(F)cccc2s1)c1ccccn1 100%, O=C(Nc1nc2c(F)cc(F)cc2s1)c1ccccc1 103%
